Source: ChEMBL document CHEMBL3098130, “Discovery of Novel Putative Inhibitors of UDP-GlcNAc 2-Epimerase as Potent Antibacterial Agents” (ACS Med Chem Lett, 2013)
In brackets after ≈: the same amount, converted by molar mass.

Assays:
Staphylococcus aureus = assay: Antibacterial activity against Staphylococcus aureus 13709 assessed as growth inhibition measured for 3 days by broth microdilution method; assay type: functional; details: Staphylococcus aureus, 13709, 72 h; read-out: MIC
Method in brief: (§1)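 MIC by broth microdilution against a panel of Gram-positive and Gram-negative strains (ATCC-type numbers where given). Run in triplicate on three different days.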

Bacillus subtilis = assay: Antibacterial activity against Bacillus subtilis 19659 assessed as growth inhibition measured for 3 days by broth microdilution method; assay type: functional; details: Bacillus subtilis, 19659, 72 h; read-out: MIC; method in brief: as §1
[1] = Clearance in CD1 mouse at 50 mg/kg, ip bid; assay type: ADME, organism-based; design: dose 50 mg/kg, route intraperitoneal; details: in vivo
Method in brief: (§2)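 Female CD-1 mice received the test compound intraperitoneally, either as a single dose (25, 50 or 100 mg/kg) or as 50 mg/kg BID. Exposure was followed over time, and clearance was reported in mL/h/kg together with tmax, Cmax, half-life, VZ and AUC.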

Mus musculus [2] = assay: Half life in CD1 mouse at 50 mg/kg, ip; assay type: ADME, organism-based; design: dose 50 mg/kg, route intraperitoneal; details: in vivo
Method in brief: (§3)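 Female CD-1 mice, single intraperitoneal dose of 25, 50 or 100 mg/kg; the 50 mg/kg BID group was dosed twice. Plasma levels were followed over time to derive tmax, Cmax, half-life, Vz, clearance and AUC. Time above MIC was taken against a 2000 ng/mL plasma threshold.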

Mus musculus [3] = assay: Tmax in CD1 mouse at 100 mg/kg, ip; assay type: ADME, organism-based; design: dose 100 mg/kg, route intraperitoneal; details: in vivo; method in brief: as §3
Serratia marcescens = assay: Antibacterial activity against Serratia marcescens assessed as growth inhibition measured for 3 days by broth microdilution method; assay type: functional; method in brief: as §1
[4] = Aqueous solubility of the compound; assay type: physicochemical; details: buffer
Mus musculus [5] = assay: AUC in CD1 mouse at 25 mg/kg, ip; assay type: ADME, organism-based, Plasma; design: dose 25 mg/kg, route intraperitoneal; details: in vivo; method in brief: as §3
Mus musculus [6] = assay: Cmax in CD1 mouse at 50 mg/kg, ip; assay type: ADME, organism-based; design: dose 50 mg/kg, route intraperitoneal; details: in vivo; method in brief: as §3
Mus musculus [7] = assay: Apparent volume of distribution in CD1 mouse at 50 mg/kg, ip; assay type: ADME, organism-based; design: dose 50 mg/kg, route intraperitoneal; details: in vivo; method in brief: as §3
Bacillus atrophaeus = assay: Antibacterial activity against Bacillus atrophaeus assessed as growth inhibition measured for 3 days by broth microdilution method; assay type: functional; method in brief: as §1
[8] = Clearance in CD1 mouse at 100 mg/kg, ip; assay type: ADME, organism-based; design: dose 100 mg/kg, route intraperitoneal; details: in vivo; method in brief: as §2
Mus musculus [9] = assay: Cmax in CD1 mouse at 100 mg/kg, ip; assay type: ADME, organism-based; design: dose 100 mg/kg, route intraperitoneal; details: in vivo; method in brief: as §3
Mus musculus [10] = assay: Half life in CD1 mouse at 25 mg/kg, ip; assay type: ADME, organism-based; design: dose 25 mg/kg, route intraperitoneal; details: in vivo; method in brief: as §3
Salmonella enterica = assay: Antibacterial activity against Salmonella enterica assessed as growth inhibition measured for 3 days by broth microdilution method; assay type: functional; method in brief: as §1
Mus musculus [11] = assay: Cmax in CD1 mouse at 50 mg/kg, ip bid; assay type: ADME, organism-based; design: dose 50 mg/kg, route intraperitoneal; details: in vivo; method in brief: as §3
Mus musculus [12] = assay: AUC in CD1 mouse at 50 mg/kg, ip; assay type: ADME, organism-based, Plasma; design: dose 50 mg/kg, route intraperitoneal; details: in vivo; method in brief: as §3
Mus musculus [13] = assay: T>MIC in CD1 mouse at 50 mg/kg, ip; details: route intraperitoneal; method in brief: as §3
Enterococcus faecalis = assay: Antibacterial activity against Enterococcus faecalis 19433 assessed as growth inhibition measured for 3 days by broth microdilution method; assay type: functional; method in brief: as §1
Mus musculus [14] = assay: Apparent volume of distribution in CD1 mouse at 25 mg/kg, ip; assay type: ADME, organism-based; design: dose 25 mg/kg, route intraperitoneal; details: in vivo; method in brief: as §3
[15] = Clearance in CD1 mouse at 50 mg/kg, ip; assay type: ADME, organism-based; design: dose 50 mg/kg, route intraperitoneal; details: in vivo; method in brief: as §2
Shigella sonnei = assay: Antibacterial activity against Shigella sonnei assessed as growth inhibition measured for 3 days by broth microdilution method; assay type: functional; method in brief: as §1
Proteus mirabilis = assay: Antibacterial activity against Proteus mirabilis assessed as growth inhibition measured for 3 days by broth microdilution method; assay type: functional; method in brief: as §1
Acinetobacter baumannii = assay: Antibacterial activity against Acinetobacter baumannii assessed as growth inhibition measured for 3 days by broth microdilution method; assay type: functional; method in brief: as §1
[16] = test system: Staphylococcus epidermidis; assay: Antibacterial activity against Staphylococcus epidermidis 13518 assessed as growth inhibition measured for 3 days by broth microdilution method; assay type: functional; details: Staphylococcus epidermidis, 13518, 72 h; method in brief: as §1
Mus musculus [17] = assay: Apparent volume of distribution in CD1 mouse at 50 mg/kg, ip bid; assay type: ADME, organism-based; design: dose 50 mg/kg, route intraperitoneal; details: in vivo; method in brief: as §3
Streptococcus agalactiae = assay: Antibacterial activity against Streptococcus agalactiae 12386 assessed as growth inhibition measured for 3 days by broth microdilution method; assay type: functional; details: Streptococcus agalactiae, 12386, 72 h; method in brief: as §1
Mus musculus [18] = assay: T>MIC in CD1 mouse at 100 mg/kg, ip; details: route intraperitoneal; method in brief: as §3
[19] = Clearance in CD1 mouse at 25 mg/kg, ip; assay type: ADME, organism-based; design: dose 25 mg/kg, route intraperitoneal; details: in vivo; method in brief: as §2
Mus musculus [20] = assay: AUC in CD1 mouse at 100 mg/kg, ip; assay type: ADME, organism-based, Plasma; design: dose 100 mg/kg, route intraperitoneal; details: in vivo; method in brief: as §3
Candida albicans = assay: Antifungal activity against Candida albicans assessed as growth inhibition measured for 3 days by broth microdilution method; assay type: functional; details: 72 h
Mus musculus [21] = assay: Tmax in CD1 mouse at 50 mg/kg, ip; assay type: ADME, organism-based; design: dose 50 mg/kg, route intraperitoneal; details: in vivo; method in brief: as §3
Mus musculus [22] = assay: Tmax in CD1 mouse at 50 mg/kg, ip bid; assay type: ADME, organism-based; design: dose 50 mg/kg, route intraperitoneal; details: in vivo; method in brief: as §3
Escherichia coli = assay: Antibacterial activity against Escherichia coli assessed as growth inhibition measured for 3 days by broth microdilution method; assay type: functional; method in brief: as §1
Mus musculus [23] = assay: T>MIC in CD1 mouse at 50 mg/kg, ip bid; details: route intraperitoneal; method in brief: as §3
Mus musculus [24] = assay: Cmax in CD1 mouse at 25 mg/kg, ip; assay type: ADME, organism-based; design: dose 25 mg/kg, route intraperitoneal; details: in vivo; method in brief: as §3
Pseudomonas aeruginosa = assay: Antibacterial activity against Pseudomonas aeruginosa assessed as growth inhibition measured for 3 days by broth microdilution method; assay type: functional; method in brief: as §1
Mus musculus [25] = assay: AUC in CD1 mouse at 50 mg/kg, ip bid; assay type: ADME, organism-based, Plasma; design: dose 50 mg/kg, route intraperitoneal; details: in vivo; method in brief: as §3
[26] = Chemical stability in aqueous solution assessed as compound isomerization/degradation at pH 10 after 3 days by HPLC/NMR analysis; assay type: physicochemical; details: buffer, pH 10, 72 h
Mus musculus [27] = assay: Half life in CD1 mouse at 100 mg/kg, ip; assay type: ADME, organism-based; design: dose 100 mg/kg, route intraperitoneal; details: in vivo; method in brief: as §3
Enterococcus faecium = assay: Antibacterial activity against Enterococcus faecium 6569 assessed as growth inhibition measured for 3 days by broth microdilution method; assay type: functional; method in brief: as §1
Mus musculus [28] = assay: Apparent volume of distribution in CD1 mouse at 100 mg/kg, ip; assay type: ADME, organism-based; design: dose 100 mg/kg, route intraperitoneal; details: in vivo; method in brief: as §3
Mus musculus [29] = assay: Half life in CD1 mouse at 50 mg/kg, ip bid; assay type: ADME, organism-based; design: dose 50 mg/kg, route intraperitoneal; details: in vivo; method in brief: as §3
Mus musculus [30] = assay: T>MIC in CD1 mouse at 25 mg/kg, ip; details: route intraperitoneal; method in brief: as §3
[31] = Inhibition of Bacillus anthracis UDP-GlcNAc 2-epimerase using UDP-GlcNAc as substrate preincubated for 15 mins by UDP-ManNAc dehydrogenase-coupled assay
Mus musculus [32] = assay: Tmax in CD1 mouse at 25 mg/kg, ip; assay type: ADME, organism-based; design: dose 25 mg/kg, route intraperitoneal; details: in vivo; method in brief: as §3
Mus musculus [33] = assay: Toxicity in CD1 mouse assessed as mortality at < 100 mg/kg, ip; assay type: organism-based; design: dose 100 mg/kg, route intraperitoneal; details: in vivo
Method in brief: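 Female CD-1 mice were given the compound intraperitoneally in the PK dose groups. Mortality and clinical observations were recorded.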

O=C(O)[C@H](Cc1ccccc1)N1C(=O)/C(=C/c2ccc(-c3ccc(Cl)c(Cl)c3)o2)NC1=S
MIC (Staphylococcus aureus): 6.8 µM (≈ 3.31 µg/mL) | MIC (Bacillus subtilis): 6.8 µM (≈ 3.31 µg/mL)

O=C(O)[C@@H](Cc1ccccc1)N1C(=O)/C(=C\c2ccc(-c3ccc(Cl)c(Cl)c3)o2)NC1=S
MIC (Staphylococcus aureus): 6.8 µM (≈ 3.31 µg/mL) | MIC (Bacillus subtilis): 6.8 µM (≈ 3.31 µg/mL)

O=C([O-])[C@H](Cc1ccccc1)N1C(=O)/C(=C\c2ccc(-c3ccc(Cl)c(Cl)c3)o2)NC1=S.[Na+]
CL/F [1]: 0.783 mL/min/kg | t1/2 (Mus musculus [2]): 2.3 h | Tmax (Mus musculus [3]): 4.8 min | MIC (Serratia marcescens): > 25 µM | solubility [4]: soluble | AUC (Mus musculus [5]): 170 µg·h/mL | Cmax (Mus musculus [6]): 140 µg/mL | Vz (Mus musculus [7]): 0.34 L/kg | MIC (Bacillus atrophaeus): 7.8 µM | CL/F [8]: 0.917 mL/min/kg | Cmax (Mus musculus [9]): 490 µg/mL | t1/2 (Mus musculus [10]): 2.4 h | MIC (Salmonella enterica): > 25 µM | Cmax (Mus musculus [11]): 320 µg/mL | AUC (Mus musculus [12]): 480 µg·h/mL | T>MIC (Mus musculus [13]): 14.6 h | MIC (Enterococcus faecalis): 15.6 µM | Vz (Mus musculus [14]): 0.5 L/kg | CL/F [15]: 1.67 mL/min/kg | MIC (Shigella sonnei): > 25 µM | MIC (Proteus mirabilis): > 25 µM | MIC (Acinetobacter baumannii): > 25 µM | MIC [16]: 2 µM | Vz (Mus musculus [17]): 0.24 L/kg | MIC (Streptococcus agalactiae): 3.9 µM | T>MIC (Mus musculus [18]): 19.4 h | CL/F [19]: 2.33 mL/min/kg | AUC (Mus musculus [20]): 1800 µg·h/mL | MIC (Candida albicans): > 25 µM | Tmax (Mus musculus [21]): 0.5 h | Tmax (Mus musculus [22]): 3.08 h | MIC (Escherichia coli): > 25 µM | T>MIC (Mus musculus [23]): 18.3 h | Cmax (Mus musculus [24]): 68 µg/mL | MIC (Pseudomonas aeruginosa): > 25 µM | AUC (Mus musculus [25]): 1050 µg·h/mL | Stability [26]: Stable | t1/2 (Mus musculus [27]): 2.2 h | MIC (Enterococcus faecium): 15.6 µM | Vz (Mus musculus [28]): 0.18 L/kg | t1/2 (Mus musculus [29]): 3.4 h | T>MIC (Mus musculus [30]): 10.6 h | Ki [31]: 82 µM | Tmax (Mus musculus [32]): 4.8 min | Activity (Mus musculus [33]): Non-toxic
